# PubChem BioAssay AID492978 (The Scripps Research Institute Molecular Screening Center, 2010)
# The source made the active and inactive calls.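 Rule for the calls: active = inhibition of the malaria parasite aminopeptidase at 45% or more; inactive = inhibition below 45%.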
# Target: Aminopeptidase N (Plasmodium falciparum (isolate 3D7)) (UniProt O96935)
# Assay: P. falciparum M1 aminopeptidase enzyme inhibition – biochemical, fluorescence, recombinant enzyme, assay provider, late-stage follow-up (AID 492978)
# Conditions: recombinant PfM1AAP, H-Leu-NHMec fluorescence; at 5 µM; active compounds read high
# Method in brief: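 Read-out basis: % inhibition relative to uninhibited enzyme. Test system: recombinant P. falciparum M1 aminopeptidase. Incubation: 10 min preincubation, 30 min kinetic reading. Measured by: kinetic fluorescence, excitation 370 nm, emission 460 nm. Benchmarks: no-inhibitor enzyme wells and no-enzyme background wells. Reagent: fluorogenic substrate H-Leu-NHMec at 50 µM final. Dosing: one dose, 5 µM.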
# Sequence of Aminopeptidase N (Plasmodium falciparum (isolate 3D7)) (O96935 whole entry, looked up): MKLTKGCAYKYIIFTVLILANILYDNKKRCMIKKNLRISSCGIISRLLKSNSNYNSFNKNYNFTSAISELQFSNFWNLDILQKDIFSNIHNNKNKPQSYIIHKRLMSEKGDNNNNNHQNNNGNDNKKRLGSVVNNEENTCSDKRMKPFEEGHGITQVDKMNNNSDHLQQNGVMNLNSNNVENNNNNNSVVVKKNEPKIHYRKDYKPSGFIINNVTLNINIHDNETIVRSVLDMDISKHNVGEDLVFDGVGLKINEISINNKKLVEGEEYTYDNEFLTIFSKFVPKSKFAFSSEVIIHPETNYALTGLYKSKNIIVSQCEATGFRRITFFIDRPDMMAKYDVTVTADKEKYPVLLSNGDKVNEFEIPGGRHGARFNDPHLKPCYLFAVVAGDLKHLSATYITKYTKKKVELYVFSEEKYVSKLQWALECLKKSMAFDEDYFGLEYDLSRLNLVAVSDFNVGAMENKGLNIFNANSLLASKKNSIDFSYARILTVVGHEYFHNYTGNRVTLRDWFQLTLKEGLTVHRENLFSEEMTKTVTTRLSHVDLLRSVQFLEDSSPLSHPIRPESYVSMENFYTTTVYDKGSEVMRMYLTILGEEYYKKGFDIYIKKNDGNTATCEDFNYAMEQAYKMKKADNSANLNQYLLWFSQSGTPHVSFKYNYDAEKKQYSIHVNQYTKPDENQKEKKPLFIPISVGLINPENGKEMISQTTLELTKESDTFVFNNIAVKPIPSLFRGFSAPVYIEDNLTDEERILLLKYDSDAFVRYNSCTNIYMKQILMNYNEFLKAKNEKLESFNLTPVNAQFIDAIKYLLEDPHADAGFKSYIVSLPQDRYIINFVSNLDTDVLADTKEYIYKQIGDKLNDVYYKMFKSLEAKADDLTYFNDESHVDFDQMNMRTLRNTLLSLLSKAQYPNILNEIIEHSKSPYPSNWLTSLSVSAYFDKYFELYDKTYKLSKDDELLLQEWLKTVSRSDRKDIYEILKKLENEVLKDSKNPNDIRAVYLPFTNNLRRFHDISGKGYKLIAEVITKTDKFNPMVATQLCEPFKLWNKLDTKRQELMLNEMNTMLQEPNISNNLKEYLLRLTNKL
row,Structure (SMILES),inhibition
1,O=C(O)CCC(=O)N1N=C(c2c(-c3ccccc3)c3cc(Cl)ccc3[nH]c2=O)CC1c1cccs1 (stereo not drawn),13% (inactive)
2,COc1ccccc1-c1nc2ccccc2c(=O)n1NC(=O)c1cccs1,38% (inactive)
3,O=C(NCCC1=CCCCC1)C1CCN(S(=O)(=O)c2ccc(Br)s2)CC1,45%
4,O=C1/C(=C/c2cccs2)SC(=S)N1NS(=O)(=O)c1ccccc1,20% (inactive)
5,O=C1N=c2ccccc2=C1c1sc(=S)n(NC(=O)c2cccc(O)c2)c1O,48%
6,O=C1N=c2ccccc2=C1c1sc(=S)n(NC(=O)c2ccccc2)c1O,13% (inactive)
7,O=C(O)CCC(=O)N1N=C(c2c(-c3ccccc3)c3cc(Cl)ccc3[nH]c2=O)CC1c1ccco1 (stereo not drawn),13% (inactive)
8,COc1ccc(C2CC(c3c(-c4ccccc4)c4cc(Cl)ccc4[nH]c3=O)=NN2C(=O)CCC(=O)O)cc1 (stereo not drawn),0% (inactive)
9,O=C(NCc1ccco1)C1CCCN(S(=O)(=O)c2cccc3nonc23)C1 (stereo not drawn),17% (inactive)
10,O=C(NCc1cccc(F)c1)C1CCN(S(=O)(=O)Cc2ccccc2)CC1,69%
11,COc1ccc(OC)c(/C=C2\SC(=S)N(C(C(=O)O)c3ccccc3)C2=O)c1 (stereo not drawn),16% (inactive)
12,CC(=O)N1N=C(c2c(O)n(C)c(=O)n(C)c2=O)CC1c1ccccc1 (stereo not drawn),7% (inactive)
13,O=C(Nn1c(C2CCC2)nc2ccccc2c1=O)c1cccs1,8% (inactive)
